Values after ≈ are worked out from the molar mass of the structure shown. Active and inactive are the calls of the source. The calls are words filed in the database; no cut-off is given here.

The IC50 is the midpoint of a concentration-inhibition curve. The term MIC denotes the least concentration at which growth counts as inhibited. A higher MIC goes with weaker potency.

Data set [1] can be described thus: Inhibition of Mycobacterium tuberculosis N-terminal His6-tagged MetAP1C using methionylprolyl-p-nitroanilide as substrate incubated for 20 mins prior to substrate addition measured for 20 mins by spectrophotometry in presence of Co2+. An outline of the steps:
(§1)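 Coupled colorimetric assay in 40 mM HEPES pH 7.5, 100 mM NaCl, 10 µM CoCl₂ or MnCl₂. Enzyme was 200 nM MetAP1a or 100 nM MetAP1c, with 1.5 U/mL Bacillus coagulans proline aminopeptidase as coupling enzyme. Eleven inhibitor levels (0.049–50 µM) were preincubated 20 min at room temperature. Met-Pro-pNA was added to 600 µM final, and A405 was followed 20 min against DMSO wells. IC50 came from nonlinear regression, averaging ≥3 independent triplicate experiments ± SD.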

Data set [2] in a line: Inhibition of Mycobacterium tuberculosis N-terminal His6-tagged MetAP1C using methionylprolyl-p-nitroanilide as substrate incubated for 20 mins prior to substrate addition measured for 20 mins by spectrophotometry in presence of Mn2+. The gist of the method:
as §1

Data set [3] can be described thus: Inhibition of Mycobacterium tuberculosis C-terminal His6-tagged MetAP1A using methionylprolyl-p-nitroanilide as substrate incubated for 20 mins prior to substrate addition measured for 20 mins by spectrophotometry in presence of Co2+. An outline of the steps: as §1
Data set [4] in a line: Inhibition of Mycobacterium tuberculosis C-terminal His6-tagged MetAP1A using methionylprolyl-p-nitroanilide as substrate incubated for 20 mins prior to substrate addition measured for 20 mins by spectrophotometry in presence of Mn2+. An outline of the steps: as §1
Data set [5] relates to Mycobacterium tuberculosis. In words: Antimycobacterial activity against Mycobacterium tuberculosis H37Rv ATCC 27294 after 7 days by microplate alamar blue assay. Format: functional. Particulars: H37Rv ATCC 27294, 168 h. (In general: Alamar Blue is a resazurin reagent that responds to reducing activity.)
A short description of data set [6]: Inhibition of Mycobacterium tuberculosis MetAP1C expressed in Escherichia coli using Met-AMC as substrate in presence of Mn2+.
The nature of data set [7]: Inhibition of Mycobacterium tuberculosis MetAP1A expressed in Escherichia coli using Met-AMC as substrate in presence of Mn2+.
The test system of data set [8] is Mycobacterium tuberculosis. Put plainly: Antimycobacterial activity against Mycobacterium tuberculosis H37Rv after 2 weeks. Conditions: 336 h. In kind it is functional. An outline of the steps: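 Each well received log-phase M. tuberculosis H37Rv diluted to ≈10⁶ CFU/mL in 7H9. An uninoculated sterile control was included. Plates were sealed and incubated 37 °C for two weeks.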

Data set [9] in a line: Mn2+ chelation activity of the compound at 10 uM. Format: functional. An outline of the steps: (§2)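 UV-vis spectra were recorded for compounds at 10 µM in MetAP assay buffer, with and without 10 µM cobalt or manganese chloride.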
Data set [10] in a line: Co2+ chelation activity of the compound at 10 uM. In kind it is functional. An outline of the steps: as §2
The nature of data set [11]: Chemical stability of the compound in Middlebrook 7H9 broth at 200 ug/mL after 10 days by HPLC analysis. Format: physicochemical. Conditions: 240 h.

In the case of `COc1ccc2c(c1)CCc1sc(/N=C/c3ccccc3O)nc1-2`, the 50% inhibitory concentration (IC50) in [1], in data set [2], in data set [3] and in [4] was above 50 µM each time.

For `CCCCCCCCC(=O)Nc1nc2c(s1)CCc1cc(OC)ccc1-2`, the IC50 in data set [1], in data set [2], in data set [3] and in [4] was above 50 µM each time.

In data set [5], `CO[C@@H](C(=O)NCCOc1c(C)cc(C)cc1C)[C@H](O)[C@@H](O)[C@H](O)/C=C/C(C)(C)C` showed an MIC of 18.5 µg/mL (≈ 43.7 µM). The results for the 50% inhibitory concentration (IC50) in [6] and in [7] were 0.54 µM and 6.9 µM, respectively.

Turning to `O/N=C\Nc1nc2c(s1)CCOc1cc3c(cc1-2)OCO3`, the MIC in data set [8] is above 200 µg/mL. Besides, the 50% inhibitory concentration (IC50) in [1] was determined as 0.38 µM; in data set [2], 3.13 µM; in data set [3], 1.26 µM; in data set [4], 24.5 µM. The outcome in [9] and in data set [10] was Active. The Stability entry in [11] is on record as “Stable”.

The compound `COc1cccc2c1CCc1sc(N/C=N\O)nc1-2` registered an MIC in [8] above 200 µg/mL. Further, the IC50 in [1] was 1.89 µM; in data set [2] it was 10.3 µM; in data set [3], 11.3 µM; in data set [4] it was 11.7 µM.

In [8], `O/N=C\Nc1nc2c(s1)COc1cc3c(cc1-2)OCO3` registered a minimal inhibitory concentration (MIC) of 100 µg/mL (≈ 343 µM). Also, the IC50 in [1] was 0.73 µM; in data set [2], 4.4 µM; in [3] it was 1.43 µM; in data set [4], above 10 µM. The result in [9] and in data set [10] was Active.

On to `COc1ccc2c(c1)CCc1sc(NC(=O)[C@H](C)O)nc1-2`, for which the 50% inhibitory concentration (IC50) in [1], in data set [2], in [3] and in [4] was above 50 µM each time.

With `COc1ccc2c(c1)CCc1sc(NC(C)=O)nc1-2`, the 50% inhibitory concentration (IC50) in data set [1], in data set [2], in data set [3] and in data set [4] was above 50 µM each time.

The compound `COc1cc2c(cc1OC)-c1nc(N/C=N\O)sc1CC2` displayed an MIC in data set [8] above 200 µg/mL. For the same compound, the IC50 is 3.77 µM in data set [1], above 50 µM in data set [2], 14.6 µM in data set [3] and 14.6 µM in data set [4].

On to `COc1ccc(-c2csc(N/C=N\O)n2)cc1OC`, for which the lowest concentration to inhibit growth in data set [8] (MIC) was 200 µg/mL (≈ 716 µM). Moreover, the concentration for half-maximal inhibition (IC50) in [1] is 6.6 µM; in [2], 7 µM; in data set [3], above 20 µM; in [4] it was above 20 µM.

For the compound `COc1ccc2c(c1)CCc1sc(/N=C/c3ccco3)nc1-2`, the half-inhibitory concentration (IC50) in [1], in data set [2], in data set [3] and in data set [4] was above 50 µM each time.

For `CN(C)/C=N/c1nc2c(s1)CCc1ccccc1-2`, the 50% inhibitory concentration (IC50) in data set [1] is 36.3 µM; in data set [2], above 50 µM; in [3] it was 28.9 µM; in [4], 27.7 µM.

In turn, `COc1ccc2c(c1)OCc1sc(N/C=N\O)nc1-2` returned a minimal inhibitory concentration (MIC) in data set [8] above 200 µg/mL. Further, the IC50 was above 50 µM in data set [1], above 50 µM in [2], 4.9 µM in data set [3] and 4.7 µM in data set [4]. For the same compound, the result in [9] and in data set [10] was Active.

With `COc1ccc2c(c1)CCc1sc(N)nc1-2`, the concentration for half-maximal inhibition (IC50) in data set [1], in [2], in [3] and in [4] was above 50 µM throughout.

With `COc1ccc2c(c1)Cc1sc(N/C=N\O)nc1-2`, in [8], the MIC worked out at 100 µg/mL (≈ 383 µM). Also, the IC50 in [1], in data set [2], in data set [3] and in [4] was above 50 µM throughout.

Regarding `O/N=C\Nc1nc2c(s1)CCc1cc3c(cc1-2)OCO3`, the minimum inhibitory concentration (MIC) in data set [8] was above 200 µg/mL. Besides, the IC50 in [1] was above 20 µM; in data set [2], 12.5 µM; in [3] it was 15.4 µM; in data set [4], above 20 µM.

The compound `O/N=C\Nc1nc2c(s1)CCc1ccccc1-2` returned an MIC in [8] of 100 µg/mL (≈ 408 µM). Moreover, the half-inhibitory concentration (IC50) in data set [1] is 1.05 µM; in [2] it was above 50 µM; in [3] it was 11.5 µM; in [4], above 50 µM. Besides, the Stability entry in data set [11] is “Stable”.

`COc1ccc2c(c1)-c1nc(NC=NO)sc1CC2`: the MIC in data set [8] came to 200 µg/mL (≈ 726 µM). The IC50 in [1] was 0.64 µM; in data set [2], 2.33 µM; in [3], 1.9 µM; in data set [4] it was above 50 µM. Moreover, the Stability entry in data set [11] was “Stable”.

On to `CCCCCCCCC(=O)Nc1nc2c(s1)CCc1ccccc1-2`, for which the 50% inhibitory concentration (IC50) in [1], in data set [2], in data set [3] and in data set [4] was above 50 µM in each case.

Consider `Nc1nc2c(s1)CCc1ccccc1-2`, for which the half-maximal inhibitory concentration (IC50) in data set [1], in data set [2], in data set [3] and in [4] was above 50 µM in each case.

`O/N=C\Nc1nc2c(s1)CCCc1cc3c(cc1-2)OCO3`: in [8], the minimum inhibitory concentration (MIC) is above 200 µg/mL. Also, the IC50 in data set [1] is 1.4 µM; in data set [2], 14.5 µM; in [3] it was 15.4 µM; in [4] it was above 50 µM.

The compound `O=C1C(Br)=C(Br)C(=O)c2ccccc21` [2,3-Dibromo-1,4-naphthoquinone] showed an MIC in data set [8] of 25 µg/mL (≈ 79.1 µM). Further, the concentration for half-maximal inhibition (IC50) in data set [1] is 0.71 µM; in data set [3], 1.14 µM.

In [8], `COc1ccc2c(c1)OC(c1ccccc1)c1sc(N/C=N\O)nc1-2` (configuration not stated) came in with a minimum inhibitory concentration (MIC) above 200 µg/mL. Also, the 50% inhibitory concentration (IC50) was above 50 µM in [1], above 50 µM in data set [2], 6.7 µM in data set [3] and 9.7 µM in data set [4].

Consider `COc1ccc2c(c1)CCc1sc(N/C=N\O)nc1-2`, for which, in data set [8], the minimum inhibitory concentration (MIC) is above 200 µg/mL. Besides, the IC50 was 1.33 µM in [1], above 50 µM in data set [2], 5.35 µM in data set [3] and above 50 µM in [4]. Moreover, in [11], the Stability entry was “Stable”.

(Values after ChEMBL document CHEMBL2057185, “Analogs of N'-hydroxy-N-(4H,5H-naphtho[1,2-d]thiazol-2-yl)methanimidamide inhibit Mycobacterium tuberculosis methionine aminopeptidases” (Bioorg Med Chem, 2012).)
